Experimental data of several laboratories.
Compare with care: the assays were run in different laboratories.
GLP1R: Glucagon-like peptide 1 receptor (GLP1R, Homo sapiens, UniProt P43220)
MDM4: Protein Mdm4 (MDM4, Homo sapiens, UniProt O15151)
DRD3: D(3) dopamine receptor (DRD3, Homo sapiens, UniProt P35462)
Cnr1: Cannabinoid receptor 1 (Cnr1, Mus musculus, UniProt P47746)

Structure (SMILES) | target | assay | setting | endpoint | result
O=C(O[C@@H]1Cc2c(O)cc(O)cc2O[C@@H]1c1cc(O)c(O)c(O)c1)c1cc(O)c(O)c(O)c1 | Maltase-glucoamylase (Homo sapiens, UniProt O43451) | enzyme activity, inhibitor |  | Ki | 5930 nM
CC(C)C[C@H](NC(=O)[C@H](Cc1ccc(O)cc1)NC(=O)[C@H](CO)NC(=O)[C@H](CO)NC(=O)[C@@H](NC(=O)[C@H](CC(=O)O)NC(=O)[C@H](CO)NC(=O)[C@@H](NC(=O)[C@H](Cc1ccc(O)cc1)NC(=O)[C@@H](NC(=O)CNC(=O)[C@H](CC(=O)O)NC(=O)[C@H](C)NC(=O)[C@@H](N)Cc1c[nH]cn1)[C@@H](C)O)[C@@H](C)O)C(C)C)C(=O)N[C@@H](CCC(N)=O)C(=O)N[C@@H](CC(=O)O)C(=O)N[C@@H](CCC(N)=O)C(=O)N[C@@H](C)C(=O)N[C@@H](C)C(=O)N[C@@H](CCCCN)C(=O)N[C@@H](CCC(=O)O)C(=O)N[C@@H](Cc1ccccc1)C(=O)N[C@H](C(=O)N[C@@H](CO)C(=O)N[C@@H](Cc1c[nH]c2ccccc12)C(=O)N[C@@H](CC(C)C)C(=O)N[C@@H](CCCCN)C(=O)N[C@H](C(=O)NCC(=O)N[C@@H](CCCNC(=N)N)C(=O)NCC(=O)O)[C@@H](C)O)C(C)C | GLP1R | reporter gene, agonist, luciferase |  | EC50 | 0.436 nM
CC(C)[C@@H]1NC(=O)[C@H](CO)NC(=O)[C@H](CO)NC(=O)[C@H](CO)N(C)C(=O)[C@H](CC(=O)O)NC(=O)[C@H](CO)NC(=O)[C@H](Cc2ccccc2)NC(=O)CSC[C@@H](C(=O)NCC(N)=O)NC(=O)[C@H](CC(N)=O)NC(=O)[C@H](CCCNC(=N)N)NC(=O)[C@H](C)NC(=O)[C@H](Cc2ccc(-c3ccccc3)cc2)NC(=O)[C@H](CC(N)=O)NC(=O)[C@@H]2CCCN2C1=O | MDM4 | ligand displacement, TR-FRET |  | IC50 | > 10 µM
Cc1cc(O)cc(C)c1C[C@H](N)C(=O)N[C@H](C)C(=O)NCC(=O)N[C@@H](Cc1ccc(Cl)cc1)C(=O)N(C)CCC[C@@]1(c2ccc(F)cc2)OCc2cc(C#N)ccc21 | DRD3 | ligand displacement, radioligand |  | Ki | 890 nM
CSc1nc(N[C@H](C(C)C)C2CC2)c2ncn([C@H]3[C@H](O)[C@H](O)[C@]4(CO)C[C@H]34)c2n1 | DRD3 | ligand displacement, radioligand |  | Ki | 2230 nM
COc1cc(N)c(Cl)cc1C(=O)NC1CCN(CCCOc2ccc(F)cc2)CC1OC (stereo not shown) | DRD3 | ligand displacement, radioligand |  | IC50 | 6.32 µM
CC(C)[C@H](NC(=O)[C@@H]1CSSC(C)(C)[C@H](NC(=O)[C@@H](N)CC(=O)O)C(=O)N[C@@H](Cc2ccccc2)C(=O)N[C@H](Cc2c[nH]c3ccccc23)C(=O)N[C@@H](CCCN)C(=O)N[C@@H](Cc2ccc(N)cc2)C(=O)N1)C(=O)O | Urotensin-2 receptor (UTS2R, Homo sapiens, UniProt Q9UKP6) | ligand displacement, radioligand | cell membranes | Ki | 2.69 nM
CC(C)C[C@H](NC(=O)[C@H](Cc1c[nH]c2ccccc12)NC(=O)[C@H](C)NC(=O)[C@@H](NC(=O)[C@H](Cc1ccccc1)NC(=O)[C@H](CO)NC(=O)[C@H](CCC(N)=O)NC(=O)[C@H](C)NC(=O)[C@H](C)NC(=O)[C@H](CCC(N)=O)NC(=O)[C@H](CC(=O)O)NC(=O)[C@H](CCC(N)=O)NC(=O)[C@H](CC(C)C)NC(=O)[C@H](Cc1ccc(O)cc1)NC(=O)[C@H](CO)NC(=O)[C@H](CO)NC(=O)[C@@H](NC(=O)[C@H](CC(=O)O)NC(=O)[C@H](CO)NC(=O)[C@@H](NC(=O)[C@H](Cc1ccc(O)cc1)NC(=O)[C@@H](NC(=O)CNC(=O)[C@H](CCC(=O)O)NC(=O)[C@H](C)NC(=O)[C@@H](N)Cc1c[nH]cn1)[C@@H](C)O)[C@@H](C)O)C(C)C)C(C)C)C(=O)N[C@@H](CCCCN)C(=O)N[C@@H](CO)C(=O)NCC(=O)N[C@@H](CCC(N)=O)C(=O)N1CCC[C@H]1C(=O)O | GLP1R | reporter gene, agonist, luciferase |  | EC50 | 29.5 nM
C[C@H](N)Cn1ncc2ccc3c(c21)CCCO3 | 5-hydroxytryptamine receptor 2C (Rattus norvegicus, UniProt P08909) | calcium signal, agonist |  | EC50 | 15.7 nM
CC(C)NCC1CCc2cc(CO)c([N+](=O)[O-])cc2N1 (stereo not shown) | DRD3 | ligand displacement, radioligand |  | IC50 | 7.4 µM
CCCC[C@@H](NC(=O)[C@@H](N)Cc1ccc(O)cc1)C(=O)NCC(=O)N[C@@H](Cc1ccc(F)cc1)C(=O)N(C)CCC[C@@]1(c2ccc(F)cc2)OCc2cc(C#N)ccc21 | DRD3 | ligand displacement, radioligand |  | Ki | 4300 nM
CO/N=C1\C[C@]2(C[C@@H]3C[C@@H](C/C=C(\C)C[C@@H](C)/C=C/C=C4\CO[C@@H]5[C@H](O)C(C)=C[C@@H](C(=O)O3)[C@]45O)O2)O[C@H](/C(C)=C/C(C)C)[C@H]1C | Nuclear receptor subfamily 1 group I member 3 (Homo sapiens, UniProt Q14994) | reporter gene, antagonist |  | IC50 | 44.1 µM
CC[C@H](C)[C@H](NC(=O)[C@H](CC(C)C)NC(=O)[C@H](Cc1c[nH]c2ccccc12)NC(=O)[C@H](CC(=O)O)NC(=O)[C@@H](NC(=O)[C@H](Cc1ccccc1)NC(=O)[C@H](CCC(=O)O)NC(=O)[C@H](CCCCN)NC(=O)[C@H](C)NC(=O)[C@H](C)NC(=O)[C@H](CCCCN)NC(=O)[C@H](CCC(=O)O)NC(=O)[C@H](CC(=O)O)NC(=O)[C@H](CC(C)C)NC(=O)[C@H](Cc1c[nH]cn1)NC(=O)[C@H](CCC(N)=O)NC(=O)[C@@H](NC(=O)[C@@H](NC(=O)[C@H](CC(=O)O)NC(=O)[C@H](CO)NC(=O)[C@@H](NC(=O)[C@H](Cc1ccccc1)NC(=O)[C@@H](NC(=O)CNC(=O)[C@H](CCC(=O)O)NC(=O)[C@H](C)NC(=O)[C@@H](N)Cc1c[nH]cn1)[C@@H](C)O)[C@@H](C)O)C(C)C)[C@@H](C)O)[C@@H](C)CC)C(=O)N[C@@H](CC(N)=O)C(=O)NCC(=O)NCC(=O)N1CCC[C@H]1C(=O)O | GLP1R | reporter gene, agonist, luciferase |  | EC50 | 0.449 nM
O=C(O)[C@H]1O[C@@H](Oc2cc(O)cc(/C=C/c3ccc(O)cc3)c2)[C@H](O)[C@@H](O)[C@@H]1O | Cnr1 | ligand displacement, radioligand | cell membranes | Ki | > 100000 nM
CSCC[C@H](NC(=O)[C@H](CCC(=O)O)NC(=O)[C@@H]1CCCN1C(=O)[C@@H](NC(=O)[C@@H]1CCCN1)[C@@H](C)O)C(=O)N[C@@H](CCCNC(=N)N)C(=O)N[C@@H](CCC(=O)O)C(=O)N[C@@H](CCCCN)C(=O)N[C@@H](CC(C)C)C(=O)N[C@H]1CSSC[C@@H]2NC(=O)[C@@H](NC(=O)[C@H](CC(C)C)NC(=O)[C@@H](NC(=O)[C@H](CCC(N)=O)NC(=O)[C@H](CC(C)C)NC(=O)[C@H](CC(=O)O)NC(=O)[C@@H]3CCC(=O)N3)[C@@H](C)O)CSSC[C@H](NC(=O)CNC(=O)[C@H](CC(=O)O)NC(=O)[C@H]([C@@H](C)O)NC2=O)C(=O)N[C@@H](CO)C(=O)N[C@@H](CCSC)C(=O)N[C@@H]([C@@H](C)O)C(=O)N[C@@H](CC(=O)O)C(=O)N[C@@H](CC(C)C)C(=O)N[C@@H](CO)C(=O)N[C@@H](C)C(=O)N[C@@H](CC(C)C)C(=O)N[C@H](C(=O)O)CSSC[C@@H](C(=O)NCC(=O)NCC(=O)N2CCC[C@H]2C(=O)N[C@@H](CCCNC(=N)N)C(=O)N[C@@H](Cc2c[nH]c3ccccc23)C(=O)N[C@@H](CO)C(=O)N[C@H](C(=O)N[C@@H](CCC(=O)O)C(=O)N[C@@H](C)C(=O)O)[C@@H](C)O)NC(=O)[C@H](C(C)C)NC(=O)[C@H](CCCNC(=N)N)NC(=O)[C@H](C(C)C)NC(=O)[C@H](CC(C)C)NC(=O)[C@H](C)NC(=O)[C@H](CCCNC(=N)N)NC(=O)[C@H](C(C)C)NC(=O)[C@H](Cc2ccccc2)NC(=O)[C@H](Cc2c[nH]cn2)NC(=O)[C@H](Cc2c[nH]cn2)NC(=O)CNC1=O | Relaxin receptor 2 (RXFP2, Homo sapiens, UniProt Q8WXD0) | ligand displacement in cells |  | Ki | 0.708 nM
CCCCNNC(=O)c1ccc(Br)cc1 | Histone deacetylase 5 (HDAC5, Homo sapiens, UniProt Q9UQL6) | enzyme activity, inhibitor, fluorescence |  | IC50 | > 100 µM
CCN(CC)c1ccc(/C=N/NC(=O)c2ccc(O)cc2)cc1 | Protein smoothened (SMO, Homo sapiens, UniProt Q99835) | ligand displacement |  | IC50 | 0.1 µM
CC(C)(O)[C@@H](Nc1nc(Cl)nc2c1ncn2[C@H]1[C@H](O)[C@H](O)[C@]2(CO)C[C@H]12)C1CC1 | DRD3 | ligand displacement, radioligand |  | Ki | 1350 nM
C/C(N)=N\C(=N/S(=O)(=O)c1ccc(C(F)(F)F)cc1)N1C[C@H](c2ccccc2)C(c2ccc(Cl)cc2)=N1 | Cnr1 | ligand displacement, radioligand | cell membranes | Ki | 2.3 nM
COc1ncccc1-c1cnn2ccc(N3CCN(C(=O)OC(C)C)CC3)nc12 | Glutamate NMDA receptor; GRIN1/GRIN2B (GRIN1/GRIN2B, Homo sapiens, UniProt Q05586+Q13224) | ion current, inhibitor |  | IC50 | > 25 µM
CC[C@H](C)[C@H](NC(=O)[C@H](CC(=O)O)NC(=O)[C@H](CC(N)=O)NC(=O)[C@@H](NC(=O)[C@H](Cc1ccccc1)NC(=O)[C@H](CO)NC(=O)CNC(=O)[C@H](CC(=O)O)NC(=O)[C@H](C)NC(=O)[C@@H](N)Cc1c[nH]cn1)[C@@H](C)O)C(=O)N[C@@H](CC(N)=O)C(=O)N[C@@H](CCCCN)C(=O)N[C@H](C(=O)N[C@@H](CC(C)C)C(=O)N[C@@H](CC(=O)O)C(=O)N[C@H](C(=O)N[C@H](C(=O)N[C@@H](C)C(=O)N[C@@H](C)C(=O)N[C@@H](CCC(N)=O)C(=O)N[C@@H](CCC(=O)O)C(=O)N[C@@H](Cc1ccccc1)C(=O)N[C@@H](CC(C)C)C(=O)N[C@@H](CC(=O)O)C(=O)N[C@@H](Cc1c[nH]c2ccccc12)C(=O)N[C@H](C(=O)N[C@H](C(=O)N[C@@H](CC(N)=O)C(=O)N[C@H](C(=O)N[C@@H](CCC(N)=O)C(=O)N[C@H](C(=O)N[C@H](C(=O)N[C@@H](CCC(=O)O)C(=O)O)[C@@H](C)O)C(C)C)[C@@H](C)O)[C@@H](C)CC)C(C)C)[C@@H](C)CC)[C@@H](C)CC)C(C)C | GLP1R | reporter gene, agonist, luciferase |  | EC50 | 29.9 nM
CC(C)[C@@H]1NC(=O)[C@H](CO)NC(=O)[C@H](CO)NC(=O)[C@H](CO)N(C)C(=O)[C@H](CC(=O)O)NC(=O)[C@H](CO)NC(=O)[C@H](Cc2ccccc2)NC(=O)CSC[C@@H](C(=O)NCC(N)=O)NC(=O)[C@H](CC(N)=O)NC(=O)[C@H](CCCNC(=N)N)NC(=O)[C@H](Cc2ccc(-c3ccccc3)cc2)NC(=O)[C@H](Cc2ccc(-c3ccccc3)cc2)NC(=O)[C@H](CC(N)=O)NC(=O)[C@@H]2CCCN2C1=O | MDM4 | ligand displacement, TR-FRET |  | Ki | 740 nM
